Measurements published in publication PMC7938327 (Journal of medicinal chemistry, 2017).
“Also recorded” adds a separate entry of the source.

Tests used:
[1] = test system: 4T1 breast cancer cell line; test: Chemoresistance of 4T1 cells to paclitaxel; assay type: cell-based, mouse; conditions: for LD50 to PT with ATX inhibitor pretreatment: 24 h pretreatment with 3 μM compound, then PT 48 h
human recombinant ATX [2] = biological target: T1, human recombinant ATX (Homo sapiens, UniProt Q13822); test: ATX lysophospholipase D activity, FS-3 hydrolysis; assay type: biochemical; conditions: FS-3 0 to 10 μM, inhibitor 0, 0.5 × IC50 or 2 × IC50; best global fit
human recombinant ATX [3] = biological target: T1, human recombinant ATX; test: ATX nucleotide pyrophosphatase activity, pNP-TMP hydrolysis; assay type: biochemical; conditions: 1 mM pNP-TMP, 4 nM ATX, compound 0 to 1 μM
How it was run: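 Human recombinant FLAG-tagged ATX was expressed in Sf9 insect cells and purified on anti-FLAG resin. Absorbance at 405 nm was read every 2 min for 1 h.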

[4] = biological target: T2, purified recombinant ENPP7 (Homo sapiens, UniProt Q6UWV6); test: ENPP7 inhibition, pNPPC hydrolysis; assay type: biochemical; conditions: 10 μM pNPPC, 10 nM ENPP7, compound 0 to 10 μM; data not shown
T2 sequence (Q6UWV6 22-458): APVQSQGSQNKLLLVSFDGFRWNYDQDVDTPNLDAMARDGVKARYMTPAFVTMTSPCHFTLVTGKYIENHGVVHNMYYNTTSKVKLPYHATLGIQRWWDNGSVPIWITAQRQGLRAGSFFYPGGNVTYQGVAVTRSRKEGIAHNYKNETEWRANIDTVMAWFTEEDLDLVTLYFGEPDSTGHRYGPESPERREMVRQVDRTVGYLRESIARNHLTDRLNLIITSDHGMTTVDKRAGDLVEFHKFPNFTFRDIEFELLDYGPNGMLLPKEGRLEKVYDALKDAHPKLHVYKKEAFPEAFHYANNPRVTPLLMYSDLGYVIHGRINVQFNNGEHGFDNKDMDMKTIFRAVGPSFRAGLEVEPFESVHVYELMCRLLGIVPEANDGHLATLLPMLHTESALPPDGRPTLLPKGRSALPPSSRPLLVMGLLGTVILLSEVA
How it was run: (§1)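 Purified recombinant enzyme (0 or 10 nM) was incubated with 10 μM pNPPC and 0–10 μM test compound in triplicate wells. Buffers were 100 mM Tris, 500 mM NaCl, 0.05% Triton, pH 9.0 for ENPP6, and 50 mM Tris, 150 mM NaCl, 10 mM taurocholate, pH 8.5 for ENPP7. Absorbance at 405 nm was read every 2 min for 1 h.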

[5] = test system: A2058 human melanoma cells; test: ATX-mediated in vitro invasion assay; assay type: cell-based; conditions: exogenous LPC and recombinant ATX; for inhibition of A2058 cell invasion, screen at 10 μM: compared with 30; for inhibition of A2058 cell invasion (in words): dose–response
[6] = In vitro stability in 4T1 cell culture by LC-MS; assay type: in vitro ADME, mouse; conditions: 40 h of exposure to 4T1 cells
LPA1 = LPA1 (Homo sapiens, UniProt Q92633); test: LPA-mediated Ca2+ mobilization, LPA1 RH7777 cells; assay type: cell-based; conditions: for antagonist activity at LPA1 (in words): LPA1-elicited Ca2+ responses
Sequence of LPA1 (Q92633 whole entry, species assumed): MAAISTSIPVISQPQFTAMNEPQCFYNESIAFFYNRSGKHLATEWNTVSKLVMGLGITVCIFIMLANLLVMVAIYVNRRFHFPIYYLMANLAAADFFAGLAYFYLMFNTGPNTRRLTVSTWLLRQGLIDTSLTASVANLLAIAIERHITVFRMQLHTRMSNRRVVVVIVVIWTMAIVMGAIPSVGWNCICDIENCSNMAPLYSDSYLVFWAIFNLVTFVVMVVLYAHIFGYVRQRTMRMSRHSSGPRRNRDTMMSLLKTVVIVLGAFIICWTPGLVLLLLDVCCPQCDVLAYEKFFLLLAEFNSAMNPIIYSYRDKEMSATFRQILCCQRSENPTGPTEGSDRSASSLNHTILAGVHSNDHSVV
How it was run: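 Rat hepatoma RH7777 cells stably expressing LPA1 were seeded at 5 × 10^4 per well on poly-L-lysine, left overnight, then serum-deprived 4 h in HEPES-Krebs buffer pH 7.4. Cells were loaded 30 min with 4.5 μg/mL Fura-2AM plus 0.45% Pluronic F-127. […] The 340/510 and 380/510 nm ratio was read every 3.42 s for 70 s, normalized to LPA Emax, and fitted by variable-slope regression for IC50.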

[7] = biological target: T3, purified recombinant ENPP6 (Homo sapiens, UniProt Q6UWR7); test: ENPP6 inhibition, pNPPC hydrolysis; assay type: biochemical; conditions: 10 μM pNPPC, 10 nM ENPP6, compound 0 to 10 μM; data not shown
T3 sequence (Q6UWR7 23-440): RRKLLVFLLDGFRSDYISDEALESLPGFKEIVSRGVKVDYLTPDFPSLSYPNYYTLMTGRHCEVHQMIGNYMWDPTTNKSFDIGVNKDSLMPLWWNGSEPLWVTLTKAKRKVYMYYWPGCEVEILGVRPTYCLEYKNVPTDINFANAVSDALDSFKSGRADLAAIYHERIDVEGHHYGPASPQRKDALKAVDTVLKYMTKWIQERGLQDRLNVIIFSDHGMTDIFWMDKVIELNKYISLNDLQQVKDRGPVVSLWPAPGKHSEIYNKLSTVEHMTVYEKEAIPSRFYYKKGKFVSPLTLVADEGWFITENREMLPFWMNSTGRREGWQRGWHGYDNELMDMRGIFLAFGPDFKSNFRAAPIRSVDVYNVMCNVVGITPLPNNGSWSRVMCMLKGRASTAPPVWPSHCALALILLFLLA
How it was run: as §1

[8] = test system: 4T1-TaxR cancer stem-like cells (mammospheres); test: 4T1-TaxR mammosphere viability with paclitaxel; assay type: cell-based, mouse
LPA5 = LPA5 (Homo sapiens, UniProt Q9H1C0); test: LPA-mediated Ca2+ mobilization, LPA5 B103 cells; assay type: cell-based; conditions: LPA 18:1 alone; normalized to percentage of LPA 18:1 Emax
Sequence of LPA5 (Q9H1C0 whole entry, species assumed): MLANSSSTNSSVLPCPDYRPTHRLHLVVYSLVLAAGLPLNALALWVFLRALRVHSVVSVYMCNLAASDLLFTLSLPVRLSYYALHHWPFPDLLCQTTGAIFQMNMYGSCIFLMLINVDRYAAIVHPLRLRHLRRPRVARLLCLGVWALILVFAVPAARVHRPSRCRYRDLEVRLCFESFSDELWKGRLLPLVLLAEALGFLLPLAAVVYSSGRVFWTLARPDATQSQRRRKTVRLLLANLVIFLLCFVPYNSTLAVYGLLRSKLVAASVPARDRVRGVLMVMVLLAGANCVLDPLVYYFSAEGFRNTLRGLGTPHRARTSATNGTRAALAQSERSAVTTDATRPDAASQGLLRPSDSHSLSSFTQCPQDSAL

LPA2 = LPA2 (Homo sapiens, UniProt Q9HBW0); test: LPA-mediated Ca2+ mobilization, LPA2 MEF cells; assay type: cell-based; conditions: read-out: LPA2 Emax
Sequence of LPA2 (Q9HBW0 whole entry, species assumed): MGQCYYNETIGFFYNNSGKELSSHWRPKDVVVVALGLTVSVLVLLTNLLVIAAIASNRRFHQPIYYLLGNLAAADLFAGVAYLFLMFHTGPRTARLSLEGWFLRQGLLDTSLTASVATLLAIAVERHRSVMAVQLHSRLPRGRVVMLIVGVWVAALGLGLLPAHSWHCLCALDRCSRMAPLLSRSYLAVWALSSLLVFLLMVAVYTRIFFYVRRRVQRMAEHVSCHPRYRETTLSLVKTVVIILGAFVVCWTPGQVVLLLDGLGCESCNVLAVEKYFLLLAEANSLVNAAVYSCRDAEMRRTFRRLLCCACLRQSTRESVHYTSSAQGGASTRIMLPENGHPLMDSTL

LPA4 = LPA4 (Homo sapiens, UniProt Q99677); test: LPA-mediated Ca2+ mobilization, LPA4 CHO cells; assay type: cell-based; conditions: read-out: LPA4 Emax
Sequence of LPA4 (Q99677 whole entry, species assumed): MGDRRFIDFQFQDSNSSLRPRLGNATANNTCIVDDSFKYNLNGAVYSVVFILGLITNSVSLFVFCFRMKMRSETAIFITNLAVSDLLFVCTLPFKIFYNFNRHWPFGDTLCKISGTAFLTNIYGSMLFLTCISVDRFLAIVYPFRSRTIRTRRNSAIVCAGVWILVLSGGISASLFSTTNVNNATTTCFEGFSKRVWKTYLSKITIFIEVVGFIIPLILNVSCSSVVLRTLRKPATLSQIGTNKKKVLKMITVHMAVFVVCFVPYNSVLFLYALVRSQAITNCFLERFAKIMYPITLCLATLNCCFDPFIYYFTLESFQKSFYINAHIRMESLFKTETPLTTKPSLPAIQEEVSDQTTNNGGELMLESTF

LPA3 = biological target: T4, LPA3 (Homo sapiens, UniProt Q9UBY5); test: LPA-mediated Ca2+ mobilization, LPA3 RH7777 cells; assay type: cell-based; conditions: RH7777, read-out: LPA3 Emax
T4 sequence (Q9UBY5 1-353): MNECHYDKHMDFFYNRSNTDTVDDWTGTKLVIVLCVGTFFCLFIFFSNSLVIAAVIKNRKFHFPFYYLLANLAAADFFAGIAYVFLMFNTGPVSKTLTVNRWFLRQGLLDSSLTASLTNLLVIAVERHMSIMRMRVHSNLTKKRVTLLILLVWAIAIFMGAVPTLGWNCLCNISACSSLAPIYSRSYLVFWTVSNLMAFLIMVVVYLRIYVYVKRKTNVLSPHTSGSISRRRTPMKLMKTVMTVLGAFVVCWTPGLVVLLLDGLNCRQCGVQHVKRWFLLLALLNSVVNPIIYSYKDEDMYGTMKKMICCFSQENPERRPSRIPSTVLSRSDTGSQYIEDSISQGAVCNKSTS

## CC(=O)O[C@H]1C(=O)[C@@]2(C)[C@H]([C@H](OC(=O)c3ccccc3)[C@]3(O)C[C@H](OC(=O)[C@H](O)[C@@H](NC(=O)c4ccccc4)c4ccccc4)C(C)=C1C3(C)C)[C@]1(OC(C)=O)CO[C@@H]1C[C@@H]2O [PT, paclitaxel, reference compound]
[1]; PT 48 h, no ATX inhibitor
  PT LD50 for reducing cell growth by 50%, applied alone: 202 nM

## O=C(Nc1cc(F)c(Cl)c(F)c1)c1cc(S(=O)(=O)N2CCOCC2)c(Cl)cc1Cl [Compound 3f, 2,4-Dichloro-N-(4-chloro-3,5-difluorophenyl)-5-(morpholinosulfonyl)benzamide]
Human recombinant ATX [2]
  mechanism: competitive
Human recombinant ATX [3]
  pNP-TMP inhibition: none
[4]
  inhibitory activity for ENPP7: lack inhibitory action
[1]
  LD50 to PT with ATX inhibitor pretreatment: 66 nM
[5]
  inhibition of A2058 cell invasion, screen at 10 μM: as effective as 30
  inhibition of A2058 cell invasion (in words): dose dependently decreased A2058 cell invasion
[6]
  in vitro stability (in words): significant stability
LPA1
  antagonist activity at LPA1 (in words): weak antagonist action; also recorded: exhibited antagonist activity; also recorded: effective in antagonizing LPA1-elicited Ca^2+ responses
[7]
  inhibitory activity for ENPP6: lack inhibitory action

## O=C(Nc1cc(F)c(F)c(F)c1)c1cc(S(=O)(=O)N2CCOCC2)c(Cl)cc1Cl [Compound 3b, 2,4-Dichloro-5-(morpholinosulfonyl)-N-(3,4,5-trifluorophenyl)-benzamide]
Human recombinant ATX [2]
  mechanism: competitive
Human recombinant ATX [3]
  pNP-TMP inhibition: sparing effects on hydrolysis of the nucleotide substrate pNP-TMP and none
[4]
  inhibitory activity for ENPP7: lack inhibitory action
[1]
  LD50 to PT with ATX inhibitor pretreatment: 127 nM
[5]
  inhibition of A2058 cell invasion, screen at 10 μM: as effective as 30
  inhibition of A2058 cell invasion (in words): inhibit ATX-dependent invasion; also recorded: dose dependently decreased A2058 cell invasion
[8]; 4T1-TaxR cells
  resensitization of cancer stem-like cells to PT (in words): potently reduced in vitro chemotherapeutic resistance; also recorded: effectively resensitized
[8]; 4T1-TaxR mammospheres, PT 100 nM, compound 5 μM, 3 days
  further reduction of cell viability compared to PT alone: 25–30%
[6]
  in vitro stability (in words): significant stability
LPA1
  antagonist activity at LPA1 (in words): weak antagonist action; also recorded: exhibited antagonist activity; also recorded: effective in antagonizing LPA1-elicited Ca^2+ responses
[7]
  inhibitory activity for ENPP6: lack inhibitory action

## CCCCCCCC/C=C\CCCCCCCC(=O)OCC(O)COP(=O)(O)O (centres unmarked) [LPA 18:1]
LPA5
  LPA5 μEmax: 100.00 ± 0.00
LPA2
  Emax: 100%
LPA4
  Emax: 100%
LPA3
  Emax: 100%
LPA1; RH7777, read-out: LPA1 Emax
  Emax: 100%
